Screening data deposited in PubChem BioAssay by several laboratories.
Calpain2 inh: inhibitors of pig calpain II | purified calpain II, fluorogenic peptide substrate, 30 min | inhibition, % at 16 µM | 220,000 tested, 0.37% active;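 active = inhibition above about 50%, limit read from the data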
PKD1 inh: PKD1 (human) kinase inhibition. inhibition, % (no concentration beside the values). Q15139. PKD1 kinase fluorescence polarization assay. 200,000 tested, 0.056% active. AID 797; in the data active = inhibition above about 50%
Target sequence (Q15139 whole entry, looked up): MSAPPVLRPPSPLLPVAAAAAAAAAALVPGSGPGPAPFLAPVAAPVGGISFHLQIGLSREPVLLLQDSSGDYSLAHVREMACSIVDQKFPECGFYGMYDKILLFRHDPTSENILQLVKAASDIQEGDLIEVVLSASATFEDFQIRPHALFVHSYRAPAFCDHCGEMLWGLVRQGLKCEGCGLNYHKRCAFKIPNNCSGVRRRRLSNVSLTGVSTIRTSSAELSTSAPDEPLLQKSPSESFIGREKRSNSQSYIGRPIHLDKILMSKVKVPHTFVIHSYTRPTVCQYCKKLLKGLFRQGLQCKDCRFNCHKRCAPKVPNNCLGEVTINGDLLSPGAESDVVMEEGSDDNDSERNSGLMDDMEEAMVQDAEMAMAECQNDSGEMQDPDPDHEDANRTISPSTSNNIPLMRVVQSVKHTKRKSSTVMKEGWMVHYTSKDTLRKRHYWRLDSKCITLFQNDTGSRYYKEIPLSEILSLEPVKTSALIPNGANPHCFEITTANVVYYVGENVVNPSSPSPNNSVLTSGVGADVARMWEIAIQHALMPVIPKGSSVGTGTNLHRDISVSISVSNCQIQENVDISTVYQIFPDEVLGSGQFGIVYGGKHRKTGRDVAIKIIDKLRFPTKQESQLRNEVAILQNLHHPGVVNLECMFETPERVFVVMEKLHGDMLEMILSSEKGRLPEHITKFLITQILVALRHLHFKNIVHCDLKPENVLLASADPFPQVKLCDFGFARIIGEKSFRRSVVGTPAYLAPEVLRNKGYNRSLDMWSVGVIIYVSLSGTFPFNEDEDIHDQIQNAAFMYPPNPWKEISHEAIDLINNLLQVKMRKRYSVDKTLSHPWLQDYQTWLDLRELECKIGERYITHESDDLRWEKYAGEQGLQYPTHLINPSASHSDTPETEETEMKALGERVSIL
MDM2 E3 inh: inhibitors of human Mdm2 E3 ubiquitin ligase | Q00987 | cell-based MDM2 ubiquitination luciferase reporter, 2 h; 0 = plate control, 100 = twice control, blank-subtracted | 210,000 tested, 0.11% active | signal enhancement, % at 5 µM | AID 1230;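 active = signal enhancement of 30% or more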;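 also: luminescence tracks abundance of the self-degrading MDM2-luciferase fusion protein; higher signal means inhibition of MDM2 E3 ligase activity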
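Material: Stable MDM2–luciferase fusion reporter cells | Amount: 2000 cells seeded into each well | Dosing: One concentration, 5 µM, with 0.2% DMSO | Incubation: 4 h cell settling then 2 h compound exposure, 37 °C | Measured by: Luciferase luminescence | Read-out basis: % enhancement relative to plate controls after blank subtraction | Benchmarks: Control and blank well means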
Arbovirus inh: antivirals against arbovirus infection; 200,000 tested, 0.37% active; AID 1251; arbovirus infection cell-based antiviral screen; inhibition, % at 10 µM; in the data active = inhibition above about 30%
Cl transport mod: modulators of human KCC2 chloride dependent transport. Q9H2X9. AID 1456. 190,000 tested, 2.2% active. B-score of Tl+ flux slope (higher = more flux/activation; lower = inhibition) at 10 µM. KCC2 cells, thallium flux FluoZin-2 fluorescence;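 active = thallium flux slope and its plate-corrected score both differing from the plate sample mean at a set confidence after two filtering rounds, in either direction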;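 also: slope of fluorescence scaled to starting intensity during 10 to 20 s after thallium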
ROMK primary: modulators of human ROMK potassium channel; B-score at 10 µM; Tet-inducible ROMK, thallium flux fluorescence; actives lie on both sides; 130,000 tested, 2% active; P48048;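 active = signal ratio slope over the read window, or its plate-corrected B-score, at least 3 SD from the plate mean, either direction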;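 also: B-score of the F/F0 ratio slope over 7 to 12 s after thallium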
KCC2 sec1: confirmation of human KCC2 transport modulators. AID 1713. normalised thallium flux (F/F0 slope) at 10 µM. shares compounds with Cl transport mod. 3,700 tested, 15% active. HEK293-KCC2, thallium flux, FluoZin2 fluorescence; stronger effect = higher value;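 active = thallium flux slope above the same plate's solvent-only control mean plus 3 SD; inconclusive = the two replicate wells disagree; inactive = no significant difference from solvent-only control wells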
KCC2 bumet counter: thallium flux despite bumetanide block in KCC2 cells, secondary assay 3; HEK293-KCC2 + bumetanide/ouabain, thallium flux FluoZin2; stronger effect = higher value; AID 1714; shares compounds with Cl transport mod; normalized thallium flux at 10 µM; 3,700 tested, 49% active;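 active = thallium entry rate above the same plate's blocked-transporter control wells by more than 3 SD; inconclusive = the two repeat wells disagree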;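 also: raw slope of fluorescence over initial fluorescence between 10 and 20 s after thallium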
KCC2 secondary2: KCC2 (human) modulation, second secondary assay. normalized thallium flux at 10 µM. HEK293-KCC2, thallium flux FluoZin2 fluorescence; actives lie on both sides; F/F0 rise rate, 10–20 s post-thallium. shares compounds with Cl transport mod. AID 1715. 3,700 tested, 23% active;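 active = thallium flux slope more than 3 SD above or below the plate's solvent-only control mean, mostly below; inconclusive = the two repeat wells disagreed; inactive = no significant shift from solvent-only controls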
HEK293 Tl flux: counter-screen for KCC2 modulators: effect in parental HEK293 cells; shares compounds with Cl transport mod; thallium flux FluoZin2, ouabain; baseline-ratio fluorescence slope, 10–20 s after thallium; AID 1716; 3,700 tested, 46% active; thallium flux rate (normalised fluorescence) at 10 µM;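 active = thallium flux rate significantly above the same plate's solvent-only control wells, beyond their mean plus 3 SD; inconclusive = the two replicate wells gave conflicting results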
KCC2 retest ouab: modulates human KCC2 on retest with ouabain. raw Tl+ flux slope (below DMSO = inhibition, above = activation) at 10 µM. 3,700 tested, 48% active. HEK293-KCC2, thallium flux FluoZin2 fluorescence; bidirectional: low = inhibitor, high = activator. shares compounds with Cl transport mod. AID 1717;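 active = thallium flux slope beyond 3 SD from same-plate DMSO control mean in most replicates, usually higher, sometimes lower; inconclusive = repeat tests gave conflicting results; inactive = no significant difference from controls in most replicates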;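 also: slope of initial-normalized fluorescence between seconds 10 and 20 after thallium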
HEK293 Tl flux2: counter-screen for KCC2 modulators: effect in parental HEK293 cells | 3,700 tested, 33% active | thallium flux slope at 10 µM | shares compounds with Cl transport mod | thallium flux FluoZin-2 fluorescence slope;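 active = thallium flux slope above the same plate's solvent-control mean plus 3 SD in both duplicate wells; inconclusive = duplicate wells that disagreed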;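 also: run without ouabain in cells lacking the KCC2 cotransporter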
Hits are given with their value. An excerpt weighted towards active compounds, which were near 3.7% of everything screened.

What do the screens show for `O=S(=O)(c1ccc(F)cc1)N1CCC(O)(c2ccc3c(c2)OCO3)CC1`?
Calpain2 inh: inactive; PKD1 inh: inactive; MDM2 E3 inh: inactive; Arbovirus inh: inactive; Cl transport mod: -4.3; KCC2 sec1: inactive; KCC2 bumet counter: inactive; KCC2 secondary2: inactive; HEK293 Tl flux: inactive; KCC2 retest ouab: 0.015; HEK293 Tl flux2: inactive

What do the screens show for `c1cc2c3c(cccc3c1)C(N1CCCCCC1)=N2`?
Calpain2 inh: inactive; PKD1 inh: inactive; MDM2 E3 inh: inactive; Arbovirus inh: inactive; Cl transport mod: inactive; ROMK primary: inactive

What do the screens show for `CN(C)CCNCCCOc1ccccc1-c1ccccc1`?
Calpain2 inh: inactive; PKD1 inh: inactive; MDM2 E3 inh: inactive; Arbovirus inh: inactive; Cl transport mod: inactive; ROMK primary: inactive

How did O=C(COC(=O)c1ccccn1)NCCCc1ccccc1 do in these assays?
Calpain2 inh: inactive; PKD1 inh: inactive; MDM2 E3 inh: inactive; Arbovirus inh: inactive; ROMK primary: inactive

What do the screens show for `COc1cc(CC(=O)Nc2ccc(S(=O)(=O)Nc3ncccn3)cc2)cc(OC)c1OC`?
Calpain2 inh: inactive; PKD1 inh: inactive; MDM2 E3 inh: inactive; Arbovirus inh: inactive; Cl transport mod: -4.02; KCC2 sec1: inactive; KCC2 bumet counter: inactive; KCC2 secondary2: inactive; HEK293 Tl flux: 0.00954; KCC2 retest ouab: inactive; HEK293 Tl flux2: inactive

What do the screens show for `NC(=O)COc1ccc(-c2noc(COc3ccccc3[N+](=O)[O-])n2)cc1`?
Calpain2 inh: inactive; PKD1 inh: inactive; MDM2 E3 inh: inactive; Arbovirus inh: inactive; Cl transport mod: inactive; ROMK primary: inactive

Results for Cn1cc(/C=C2\SC(=S)N(NC(=O)c3cccc(Cl)c3)C2=O)c2ccccc21 ?
Calpain2 inh: inactive; Cl transport mod: inactive

What do the screens show for `CCOc1cc2c(cc1OCC)C(c1ccccc1)N(c1ccccc1)C(=O)C2` (stereo unspecified)?
Calpain2 inh: inactive; PKD1 inh: inactive; MDM2 E3 inh: inactive; Arbovirus inh: inactive; Cl transport mod: inactive; ROMK primary: inactive

What do the screens show for `O=C(O)Cc1sc(Nc2ccccc2)nc1-c1ccc(Cl)cc1`?
Calpain2 inh: inactive; PKD1 inh: inactive; MDM2 E3 inh: inactive; Arbovirus inh: inactive; Cl transport mod: -6.7; ROMK primary: inactive; KCC2 sec1: inactive; KCC2 bumet counter: 0.01; KCC2 secondary2: inactive; HEK293 Tl flux: inactive; KCC2 retest ouab: inconclusive; HEK293 Tl flux2: inactive

What do the screens show for `O=C(CSc1c2c(nc3cc(Cl)ccc13)CCCC2)NCCN1CCOCC1`?
Calpain2 inh: inactive; PKD1 inh: inactive; MDM2 E3 inh: inactive; Arbovirus inh: inactive; Cl transport mod: inactive; ROMK primary: inactive

How did CCc1ccc(N2C(=O)c3sc4nnc(-c5ccccc5)c(=O)n4c3C2=O)cc1 do in these assays?
Calpain2 inh: inactive; PKD1 inh: inactive; MDM2 E3 inh: inactive; Arbovirus inh: inactive; Cl transport mod: inactive

Results for S=c1nccc(-c2ccc3c(c2)CCO3)[nH]1 ?
Calpain2 inh: inactive; MDM2 E3 inh: inactive; Cl transport mod: 4.6; ROMK primary: inactive; KCC2 sec1: inactive; KCC2 bumet counter: 0.011; KCC2 secondary2: inactive; HEK293 Tl flux: 0.013; KCC2 retest ouab: 0.021; HEK293 Tl flux2: 0.016

Results for CC1=Nn2c(nc(-c3ccccc3)c2-c2ccccc2)NC(=O)C1Br (stereo unspecified) ?
Calpain2 inh: inactive; PKD1 inh: inactive; MDM2 E3 inh: inactive; Arbovirus inh: inactive; Cl transport mod: inactive; ROMK primary: inactive

How did COc1ccccc1N=Cc1c(C)[nH]n(-c2ccc(C)cc2C)c1=O do in these assays?
Calpain2 inh: inactive; PKD1 inh: inactive; MDM2 E3 inh: inactive; Arbovirus inh: inactive; Cl transport mod: inactive

What do the screens show for `S=C(Nc1ccccc1)c1nc2ccccc2s1`?
Calpain2 inh: inactive; PKD1 inh: inactive; Arbovirus inh: inactive; Cl transport mod: 9.7; ROMK primary: inactive; KCC2 sec1: inactive; KCC2 bumet counter: 0.013; KCC2 secondary2: inactive; HEK293 Tl flux: 0.013; KCC2 retest ouab: inconclusive; HEK293 Tl flux2: 0.014

What do the screens show for `C=CCn1c(SCc2csc(C)n2)nc2sc3c(c2c1=O)CCCC3`?
Calpain2 inh: inactive; PKD1 inh: inactive; MDM2 E3 inh: inactive; Arbovirus inh: inactive; ROMK primary: inactive

Results for O=C(NCCO)/C(=C/c1ccc(Br)cc1)NC(=O)c1cccs1 ?
Calpain2 inh: inactive; PKD1 inh: inactive; MDM2 E3 inh: inactive; Arbovirus inh: inactive; KCC2 sec1: inactive; KCC2 bumet counter: inactive; KCC2 secondary2: inactive; HEK293 Tl flux: inactive; KCC2 retest ouab: inactive; HEK293 Tl flux2: inactive

How did COc1ccc(S(=O)(=O)Nc2ccccc2C(=O)NCc2ccco2)cc1Br do in these assays?
Calpain2 inh: inactive; PKD1 inh: inactive; MDM2 E3 inh: inactive; Arbovirus inh: inactive; Cl transport mod: -4.1; KCC2 sec1: inconclusive; KCC2 bumet counter: inactive; KCC2 secondary2: 0.023; HEK293 Tl flux: 0.0049; KCC2 retest ouab: 0.012; HEK293 Tl flux2: 0.0083

What do the screens show for `CCOCc1[nH]c(=S)[nH]c(=O)c1Cc1ccc(OCC(C)C)cc1`?
Calpain2 inh: inactive; PKD1 inh: inactive; MDM2 E3 inh: inactive; Arbovirus inh: inactive; Cl transport mod: 21.9; ROMK primary: inactive; KCC2 sec1: 0.0138; KCC2 bumet counter: 0.061; KCC2 secondary2: inactive; HEK293 Tl flux: inconclusive; KCC2 retest ouab: 0.0395; HEK293 Tl flux2: inconclusive

Results for CCC(=O)NC(=S)NNC(=O)COc1ccc(Br)cc1 ?
Calpain2 inh: inactive; PKD1 inh: inactive; MDM2 E3 inh: inactive; Arbovirus inh: inactive; Cl transport mod: 7.62; ROMK primary: inactive; KCC2 sec1: inactive; KCC2 bumet counter: 0.019; KCC2 secondary2: inactive; HEK293 Tl flux: 0.018; KCC2 retest ouab: inconclusive; HEK293 Tl flux2: 0.0154

How did O=C1NCCN(Cc2ccc(Cl)c(F)c2)C1CC(=O)N1CCCCO1 (stereo unspecified) do in these assays?
Calpain2 inh: inactive; PKD1 inh: inactive; MDM2 E3 inh: inactive; Arbovirus inh: inactive; ROMK primary: inactive
